Converted amounts (≈) assume the structure as drawn.
molecular target: T1, 1-deoxy-D-xylulose 5-phosphate reductoisomerase, apicoplastic (Plasmodium falciparum (isolate 3D7), UniProt Q8IKG4); experiment: Inhibition of Plasmodium falciparum DXR expressed in Escherichia coli BL21 CodonPlus (DE3)-RIL cells using DOXP as substrate in presence of NADPH by UV-visible spectrophotometry; settings: not given
T1 sequence (Q8IKG4 whole entry): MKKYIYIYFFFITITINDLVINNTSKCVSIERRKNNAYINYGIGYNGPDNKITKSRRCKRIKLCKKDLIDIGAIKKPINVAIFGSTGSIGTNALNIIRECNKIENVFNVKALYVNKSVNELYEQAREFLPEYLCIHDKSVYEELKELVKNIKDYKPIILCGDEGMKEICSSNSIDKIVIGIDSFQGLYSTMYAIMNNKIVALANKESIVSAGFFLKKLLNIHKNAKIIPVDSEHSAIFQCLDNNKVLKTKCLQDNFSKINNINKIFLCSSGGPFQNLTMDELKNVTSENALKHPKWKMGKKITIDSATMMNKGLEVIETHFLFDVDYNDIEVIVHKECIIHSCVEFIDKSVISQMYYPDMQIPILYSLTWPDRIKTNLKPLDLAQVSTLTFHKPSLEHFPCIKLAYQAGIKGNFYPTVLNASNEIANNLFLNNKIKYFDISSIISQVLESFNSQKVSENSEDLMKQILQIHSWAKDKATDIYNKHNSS

SMILES	IC50 [µM]
CC(=O)N(CCC(c1ccc(Cl)c(Cl)c1)P(=O)(O)O)OC(C)c1ccccc1 (stereo not given)	16.8
CC(=O)N(O)CCC(c1ccc(Cl)c(Cl)c1)P(=O)(O)O (stereo not given)	13.6
CC(=O)N(CCC(c1ccc(Cl)c(Cl)c1)P(=O)(O)O)OC(C)c1ccc(Cl)cc1 (stereo not given)	20.4
CC(=O)N(CCC(c1ccc(Cl)c(Cl)c1)P(=O)(O)O)OCc1ccc(C(C)C)cc1 (stereo not given)	26.5

molecular target: T2, 1-deoxy-D-xylulose 5-phosphate reductoisomerase, apicoplastic (Plasmodium falciparum (isolate 3D7)) (UniProt Q8IKG4); experiment: Inhibition of Plasmodium falciparum DXR expressed in Escherichia coli BL21 CodonPlus (DE3)-RIL cells assessed as remaining activity using DOXP as substrate at 100 uM in presence of NADPH by UV-visible spectrophotometry relative to control; settings: not given
T2 sequence (whole entry): T1 sequence (Q8IKG4 whole entry)
Outline: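 Recombinant His-tagged PfDXR purified by TALON affinity. Assay at 37 °C in 100 mM Tris pH 7.8, 25 mM MgCl2, 0.86 µM enzyme, 150 µM NADPH; reaction started with 144 µM DOXP. NADPH oxidation followed at 340 nm. Single inhibitor concentration 100 µM, given as percent remaining activity; technical duplicates.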

SMILES	Activity [%]
CC(=O)N(CCC(c1ccc(Cl)c(Cl)c1)P(=O)(O)O)OCCCCc1ccccc1 (stereo not given)	25.6
CC(=O)N(CCC(c1ccc(Cl)c(Cl)c1)P(=O)(O)O)OC(C)c1ccc(C(F)(F)F)cc1 (stereo not given)	74.7
CC(=O)N(CCC(c1ccc(Cl)c(Cl)c1)P(=O)(O)O)OCc1ccc(-c2ccc(C(C)C)cc2)cc1 (stereo not given)	56.1
CC(=O)N(CCC(c1ccc(Cl)c(Cl)c1)P(=O)(O)O)OCc1ccc2ccccc2c1 (stereo not given)	46.6
CC(=O)N(CCC(c1ccc(Cl)c(Cl)c1)P(=O)(O)O)OCc1ccc(-c2ccccc2)cc1 (stereo not given)	27
CC(=O)N(CCC(c1ccc(Cl)c(Cl)c1)P(=O)(O)O)OCc1ccc(Br)cc1 (stereo not given)	53.1
CC(=O)N(CCC(c1ccc(Cl)c(Cl)c1)P(=O)(O)O)OCc1ccccc1 (stereo not given)	26.7

tested on: Plasmodium falciparum; experiment: Antiplasmodial activity against Plasmodium falciparum 3D7 assessed as reduction in parasite growth by measuring DNA content after 3 days by PicoGreen staining based FLUOstar omega microplate reader analysis; type: functional, organism-based; settings: 3D7, 72 h
Outline: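 Asynchronous cultures in 2% hematocrit, RPMI-1640 complete medium with 0.5% Albumax, under 5% O2/5% CO2/90% N2 at 37 °C. Diluted to 0.5% parasitemia, inhibitors 1.2 nM to 492.4 µM added at start. Growth read after 3 days as DNA content by PicoGreen fluorescence (485/528 nm). IC50 from 4-parameter nonlinear regression; technical duplicate, biological triplicate.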

SMILES	IC50 [µM]
CC(=O)N(CCC(c1ccc(Cl)c(Cl)c1)P(=O)(O)O)OCCCCc1ccccc1 (stereo not given)	63.3
CC(=O)N(CCC(c1ccc(Cl)c(Cl)c1)P(=O)(O)O)OC(C)c1ccccc1 (stereo not given)	3.6
CC(=O)N(CCC(c1ccc(Cl)c(Cl)c1)P(=O)(O)O)OC(C)c1ccc(C(F)(F)F)cc1 (stereo not given)	79.2
CC(=O)N(CCC(c1ccc(Cl)c(Cl)c1)P(=O)(OCOC(=O)C(C)(C)C)OCOC(=O)C(C)(C)C)OCc1ccc(Br)cc1 (stereo not given)	34.8
CC(=O)N(O)CCC(c1ccc(Cl)c(Cl)c1)P(=O)(O)O (stereo not given)	18.6
CC(=O)N(CCC(c1ccc(Cl)c(Cl)c1)P(=O)(O)O)OCc1ccc(-c2ccc(C(C)C)cc2)cc1 (stereo not given)	38.1
CC(=O)N(CCC(c1ccc(Cl)c(Cl)c1)P(=O)(O)O)OC(C)c1ccc(Cl)cc1 (stereo not given)	68.6
CC(=O)N(CCC(c1ccc(Cl)c(Cl)c1)P(=O)(O)O)OCc1ccc(C(C)C)cc1 (stereo not given)	68.7
CC(=O)N(CCC(c1ccc(Cl)c(Cl)c1)P(=O)(O)O)OCc1ccc2ccccc2c1 (stereo not given)	60.9
CC(=O)N(CCC(c1ccc(Cl)c(Cl)c1)P(=O)(O)O)OCc1ccc(-c2ccccc2)cc1 (stereo not given)	86.4
CC(=O)N(CCC(c1ccc(Cl)c(Cl)c1)P(=O)(O)O)OCc1ccc(Br)cc1 (stereo not given)	67.8
CC(=O)N(CCC(c1ccc(Cl)c(Cl)c1)P(=O)(O)O)OCc1ccccc1 (stereo not given)	31.5

molecular target: T3, 1-deoxy-D-xylulose 5-phosphate reductoisomerase (Mycobacterium tuberculosis) (UniProt P9WNS1); experiment: Inhibition of Mycobacterium tuberculosis DXR expressed in Escherichia coli BL21 CodonPlus (DE3)-RIL cells assessed as remaining activity using DOXP as substrate at 100 uM in presence of NADPH by UV-visible spectrophotometry relative to control; settings: not given
T3 sequence (whole entry): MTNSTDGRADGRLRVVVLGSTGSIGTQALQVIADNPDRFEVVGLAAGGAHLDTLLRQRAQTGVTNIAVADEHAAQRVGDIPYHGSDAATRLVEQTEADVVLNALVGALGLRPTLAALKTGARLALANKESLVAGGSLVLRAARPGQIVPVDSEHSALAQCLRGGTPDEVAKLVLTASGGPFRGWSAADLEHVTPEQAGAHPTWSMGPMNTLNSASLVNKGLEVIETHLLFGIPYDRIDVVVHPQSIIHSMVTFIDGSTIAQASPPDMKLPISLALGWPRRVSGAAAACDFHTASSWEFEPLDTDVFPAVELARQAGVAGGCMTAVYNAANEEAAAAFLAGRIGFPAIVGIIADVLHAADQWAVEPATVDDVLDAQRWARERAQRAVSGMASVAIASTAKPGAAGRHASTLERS
Outline: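 Recombinant MtbDXR (pET101/D-TOPO in E. coli BL21 CodonPlus (DE3)-RIL, IMAC-purified) at 0.89 µM in 100 mM MES pH 6.5, 25 mM MgCl2, 150 µM NADPH, 47 µM DOXP, 37 °C. Inhibitor was tested at a single 100 µM. NADPH oxidation was followed at 340 nm, and percent remaining activity was reported. Technical duplicates.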

SMILES	Activity [%]
CC(=O)N(CCC(c1ccc(Cl)c(Cl)c1)P(=O)(O)O)OCCCCc1ccccc1 (stereo not given)	99.1
CC(=O)N(CCC(c1ccc(Cl)c(Cl)c1)P(=O)(O)O)OC(C)c1ccccc1 (stereo not given)	64.6
CC(=O)N(CCC(c1ccc(Cl)c(Cl)c1)P(=O)(O)O)OC(C)c1ccc(C(F)(F)F)cc1 (stereo not given)	59.6
CC(=O)N(O)CCC(c1ccc(Cl)c(Cl)c1)P(=O)(O)O (stereo not given)	15.7
CC(=O)N(CCC(c1ccc(Cl)c(Cl)c1)P(=O)(O)O)OCc1ccc(-c2ccc(C(C)C)cc2)cc1 (stereo not given)	63.2
CC(=O)N(CCC(c1ccc(Cl)c(Cl)c1)P(=O)(O)O)OC(C)c1ccc(Cl)cc1 (stereo not given)	66.2
CC(=O)N(CCC(c1ccc(Cl)c(Cl)c1)P(=O)(O)O)OCc1ccc(C(C)C)cc1 (stereo not given)	80.9
CC(=O)N(CCC(c1ccc(Cl)c(Cl)c1)P(=O)(O)O)OCc1ccc2ccccc2c1 (stereo not given)	82.1
CC(=O)N(CCC(c1ccc(Cl)c(Cl)c1)P(=O)(O)O)OCc1ccc(-c2ccccc2)cc1 (stereo not given)	93.9
CC(=O)N(CCC(c1ccc(Cl)c(Cl)c1)P(=O)(O)O)OCc1ccc(Br)cc1 (stereo not given)	72.3
CC(=O)N(CCC(c1ccc(Cl)c(Cl)c1)P(=O)(O)O)OCc1ccccc1 (stereo not given)	34.2

tested on: Mycobacterium tuberculosis; experiment: Antibacterial activity against Mycobacterium tuberculosis H37Rv assessed as reduction in bacterial growth incubated for 2 weeks by macroscopic plate reader analysis; type: functional; settings: 336 h
Outline: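 H37Rv grown in 7H9 broth with 0.08% NaCl, 0.4% glucose, 0.05% casitone and 0.05% tyloxapol, then diluted 1:500. Compounds were made as 20 mg/mL DMSO stocks and run as eleven 2-fold serial dilutions. Plates were held 2 weeks at 37 °C and MIC99 was read macroscopically. Three independent measurements.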

SMILES	MIC [µM]
CC(=O)N(CCC(c1ccc(Cl)c(Cl)c1)P(=O)(O)O)OCCCCc1ccccc1 (stereo not given)	3.1 (≈ 1.47 µg/mL)
CC(=O)N(CCC(c1ccc(Cl)c(Cl)c1)P(=O)(O)O)OC(C)c1ccccc1 (stereo not given)	> 208
CC(=O)N(CCC(c1ccc(Cl)c(Cl)c1)P(=O)(O)O)OC(C)c1ccc(C(F)(F)F)cc1 (stereo not given)	> 91
CC(=O)N(CCC(c1ccc(Cl)c(Cl)c1)P(=O)(OCOC(=O)C(C)(C)C)OCOC(=O)C(C)(C)C)OCc1ccc(Br)cc1 (stereo not given)	8.5 (≈ 6.29 µg/mL)
CC(=O)N(O)CCC(c1ccc(Cl)c(Cl)c1)P(=O)(O)O (stereo not given)	> 266
CC(=O)N(CCC(c1ccc(Cl)c(Cl)c1)P(=O)(O)O)OCc1ccc(-c2ccc(C(C)C)cc2)cc1 (stereo not given)	45 (≈ 24.8 µg/mL)
CC(=O)N(CCC(c1ccc(Cl)c(Cl)c1)P(=O)(O)O)OC(C)c1ccc(Cl)cc1 (stereo not given)	72 (≈ 34.6 µg/mL)
CC(=O)N(CCC(c1ccc(Cl)c(Cl)c1)P(=O)(O)O)OCc1ccc(C(C)C)cc1 (stereo not given)	12.3 (≈ 5.83 µg/mL)
CC(=O)N(CCC(c1ccc(Cl)c(Cl)c1)P(=O)(O)O)OCc1ccc2ccccc2c1 (stereo not given)	24.2 (≈ 11.7 µg/mL)
CC(=O)N(CCC(c1ccc(Cl)c(Cl)c1)P(=O)(O)O)OCc1ccc(-c2ccccc2)cc1 (stereo not given)	23.1 (≈ 11.7 µg/mL)
CC(=O)N(CCC(c1ccc(Cl)c(Cl)c1)P(=O)(O)O)OCc1ccc(Br)cc1 (stereo not given)	> 92
CC(=O)N(CCC(c1ccc(Cl)c(Cl)c1)P(=O)(O)O)OCc1ccccc1 (stereo not given)	> 214

molecular target: T2, 1-deoxy-D-xylulose 5-phosphate reductoisomerase, apicoplastic (Plasmodium falciparum (isolate 3D7)); experiment: Inhibition of Plasmodium falciparum DXR expressed in Escherichia coli BL21 CodonPlus (DE3)-RIL cells using DOXP as substrate at 100 uM in presence of NADPH by UV-visible spectrophotometry relative to control; settings: not given
Outline: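 PfDXR single-point test at 100 µM inhibitor. Conditions: 0.86 µM IMAC-purified enzyme, 100 mM Tris pH 7.8, 25 mM MgCl2, 150 µM NADPH, 37 °C. Reaction was started with 144 µM DOXP, and NADPH oxidation was monitored at 340 nm. Percent remaining activity was reported; technical duplicates.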

SMILES	inhibition [%]
CC(=O)N(CCC(c1ccc(Cl)c(Cl)c1)P(=O)(O)O)OC(C)c1ccccc1 (stereo not given)	> 90
CC(=O)N(O)CCC(c1ccc(Cl)c(Cl)c1)P(=O)(O)O (stereo not given)	> 90
CC(=O)N(CCC(c1ccc(Cl)c(Cl)c1)P(=O)(O)O)OC(C)c1ccc(Cl)cc1 (stereo not given)	> 90
CC(=O)N(CCC(c1ccc(Cl)c(Cl)c1)P(=O)(O)O)OCc1ccc(C(C)C)cc1 (stereo not given)	> 90
